The chains are these.
B1: tRNA (parent)
chain: GUUCCGUUGGCGUAAUGGUAACGCGUCUCCCUCCUAAGGAGAAGACUGCGGGUUCGAGUCCCGUACGGAACG

Variants at the floor of the assay were thinned out. Where only a bound is given, the exact number is not on record here.

The data set covers variants of B1. Kind of data set: yeast fitness relative to wild type (ratio to wild type); higher = fitter; tRNA-Arg(CCU), competitive growth, 37 C, YPD. In a few lines:
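Amplicons of the tRNA-Arg(CCU) gene were sequenced, 100-nucleotide paired-end, from the start population and from each end population of a pooled yeast competition. The competition, in six parallel replicates, lasted 24 hours in YPD at 37°C. Fitness relative to wild type was calculated from changes in genotype frequencies. Genotypes had to have ≥ 100 starting reads, and estimates < 0.5 were set to 0.5.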
On to G10C C46U C62U, for which the yeast fitness is at most 0.5. Regarding G10A C27U A40C U47A G48C, the yeast fitness came to 0.585. Turning to C11A A36G C49G A70G, the yeast fitness came to 0.584. On to G10C C22A C24G U53A C62U, for which the yeast fitness is at most 0.5. The figure for G10C U47G C55U A70G is at most 0.5. Regarding G10A A45G C55A, the yeast fitness was at most 0.5. Consider G10A C27U C33U A43U U54C G68C, for which the yeast fitness is at most 0.5. As for C11A C27U C30A A43C C60U, the yeast fitness is at most 0.5. With G10C C11G G50A A65C, the yeast fitness is at most 0.5. For the variant G10C A14C C27A C29G A57C, the yeast fitness is at most 0.5. The figure for G10A G18C C33G C66G is at most 0.5; for G10C A37C A43U it is at most 0.5.

For the variant G10C G41A C62U, the yeast fitness was at most 0.5.

Turning to G10C C22A C24G G50C A65C, the yeast fitness was at most 0.5.

With G10A U16A G39C, the yeast fitness is at most 0.5. The figure for G10A G56A C60U is at most 0.5; for G10A C49A G67A it is at most 0.5. For the variant C11A C27G C62U G68A, the yeast fitness was at most 0.5. In the case of G10A C30G A65G, the yeast fitness is at most 0.5. In the case of G10A A15U A36G U47G A65U, the yeast fitness was at most 0.5.

Turning to G10C C31G, the yeast fitness turned out to be 0.631.

With G10C A43C C46G C55G A65U, the yeast fitness was 0.547. As for G10A C49A, the yeast fitness is 0.521. Take G10A C27U G67C: the yeast fitness came to 0.627.

On to G10C G12A C33A U35G U47A C55A C61U, for which the yeast fitness is at most 0.5. Consider G10C U26C A45G A65C, for which the yeast fitness stood at 0.635. As to G10C G58C G67A, the yeast fitness was at most 0.5.

Consider C11A A70U, for which the yeast fitness came out at 0.581. As for G10A C22A C46A, the yeast fitness was at most 0.5.

For the variant C11A A21G C33G A36U G44A U59C, the yeast fitness is at most 0.5. As to G10A A57G G68C, the yeast fitness was at most 0.5. As to G10C C11G G56C G68A, the yeast fitness is at most 0.5. Turning to G10A A15G C27U A42C G50C, the yeast fitness is at most 0.5. On to G10C C24U C34G A65C, for which the yeast fitness was at most 0.5. Regarding G10C C22A C24G U53A G67A, the yeast fitness is at most 0.5. As to G10A C27U G56A C60U, the yeast fitness came to 0.556. Take G10A A14U C31A C46A A65U: the yeast fitness is at most 0.5. For the variant G10A G18C A20U C30A, the yeast fitness was at most 0.5.

Take C11A A43G G50C G56C A65G: the yeast fitness was at most 0.5. The figure for G10A A42C A43C A70U is at most 0.5. For G10U U13A, the yeast fitness worked out at 0.675. For G10C C22A C60G C61U G63A, the yeast fitness is at most 0.5. For the variant G10C C30U G38A, the yeast fitness came to 0.531. The same measure for C11A C27U C33U U35C A57U: at most 0.5; for G10A A21C C24A G63A A65C: at most 0.5.

With G10A C11G A69C A70G, the yeast fitness is at most 0.5. Regarding G10U G48A A70U, the yeast fitness was determined as 0.649. For the variant G10A G39A, the yeast fitness is 0.784.

For the variant C11A C27G C61G G68A, the yeast fitness is at most 0.5.

Turning to G10A A42C A43C C66A, the yeast fitness is at most 0.5. The figure for C11A A21U C34A is at most 0.5. With G10C A15U C29G C46U G51C C66U, the yeast fitness was at most 0.5.

In the case of G10A G63C C66U, the yeast fitness was at most 0.5.

Take G10C A43U G63C C66A: the yeast fitness was at most 0.5. G10C A15G U35A G44A: the yeast fitness turned out to be 0.589.

For G10C A36C U47A G48C U54G A65C, the yeast fitness was at most 0.5.

G10A U16A G23A C30G G51C: the yeast fitness was at most 0.5. With G10C A15U C29G U35A A36C A65G C66G, the yeast fitness was at most 0.5. Take G10C A15G: the yeast fitness amounted to 0.786. On to G10C A37U, for which the yeast fitness is at most 0.5. For the variant G10C A37C, the yeast fitness stood at 0.622. Take C11A A36G A43C G48A: the yeast fitness came out at 0.558. On to G10A A42G, for which the yeast fitness came to 0.656. Regarding C11A A21C C55U C62U G67C, the yeast fitness is 0.529. G10A A21U C31G: the yeast fitness is at most 0.5. As to G10C G12C C46G C55U, the yeast fitness was at most 0.5. For the variant G10A C60G C61G, the yeast fitness came to 0.528. As to G10A U16A A65G, the yeast fitness amounted to 0.542.

Consider G10A U35A G56A, for which the yeast fitness turned out to be 0.617.

On to C11A A15G C22G C61U, for which the yeast fitness is at most 0.5. Regarding C11A A21C C30U C66U, the yeast fitness turned out to be 0.539.

As for C11A A20U C22U, the yeast fitness was 0.552.

In the case of G10A A45G, the yeast fitness was determined as 0.839. The same measure for G10A A36U A37G: at most 0.5; for G10C A43C U47C C55U A69C: at most 0.5. For C11A C24G C49U, the yeast fitness was 0.588.

Consider G10A U19C G41C, for which the yeast fitness turned out to be 0.532. On to G10C C33A, for which the yeast fitness was determined as 0.506. The same measure for G10C C33G: 0.558. In the case of G10A C24G G56A, the yeast fitness was at most 0.5. As to G10A A20G U35G A37G, the yeast fitness was at most 0.5.

On to G10C U26A U59C C66U, for which the yeast fitness is at most 0.5. For the variant G10A C33U G44C A45G G58A, the yeast fitness was at most 0.5. For the variant C11A A42C, the yeast fitness amounted to 0.606. Regarding G10A U16A C49A G50A G68C, the yeast fitness is at most 0.5. Take G10C C34A U53A U54G: the yeast fitness is at most 0.5. In the case of G10C G51C A65C C66U, the yeast fitness was at most 0.5. As for G10A U16C C29U, the yeast fitness was found to be 0.599. Take G10A C11U A20G A40G C55G: the yeast fitness is at most 0.5.

Turning to G10A C11A C29A A45C A69U, the yeast fitness was at most 0.5. The figure for G10C C33G C62A G67C is at most 0.5; for G10A C34U G39C it is at most 0.5; for G10A C11A G67C it is at most 0.5. The same measure for C11A C22G: 0.623. As to G10A C30U C34U A42U A57G, the yeast fitness was at most 0.5. As to G10C C31G A70U, the yeast fitness amounted to 0.569. The figure for G10C A43C is 0.591; for G10C A14U G38C it is 0.736; for G10U C31U it is 0.78. For G10A C29G C33U G50A, the yeast fitness was 0.535. For the variant G10C G17A A20U, the yeast fitness was at most 0.5. In the case of G10C A45G, the yeast fitness was determined as 0.716. For G10A G17A, the yeast fitness was 0.556. The figure for G10A G17C is 0.549; for C11A A14G C24U G41C A42G C55G it is at most 0.5.

As to G10C U13A C31A C62U, the yeast fitness is at most 0.5. The same measure for G10C U54C G56A: at most 0.5; for G10C A36U: 0.539. In the case of C11A A15C C24G U59A, the yeast fitness was at most 0.5.

As to G10A A15C G25A C66U, the yeast fitness is 0.543. On to G10C G12A U54A G68A, for which the yeast fitness was at most 0.5.

Regarding G10A C29A C34G A43C C60G, the yeast fitness turned out to be 0.663. As for C11A A14U C27U, the yeast fitness is at most 0.5. For G10A U16A C31A G51A, the yeast fitness amounted to 0.584. For the variant G10C C27U C30U U53A A69C, the yeast fitness is at most 0.5.

For G10A U28C C60G, the yeast fitness was at most 0.5. On to G10C C31A G56A A65G C66A G68C, for which the yeast fitness was at most 0.5. In the case of G10C U26A A70U, the yeast fitness is 0.622. As for G10C U26A C27U A42G A70G, the yeast fitness is at most 0.5. Consider G10A C11A C29A, for which the yeast fitness came to 0.627. Consider G10A A15C A37C C62A, for which the yeast fitness was determined as 0.636. In the case of C11A C27G C33U G56A C61G, the yeast fitness is at most 0.5. On to C11A A37U C62A C66U, for which the yeast fitness is at most 0.5. For G10A A15G, the yeast fitness was determined as 0.782. As for C11A C22U U35C, the yeast fitness was at most 0.5. Consider G10A G18A A42C C61A, for which the yeast fitness amounted to 0.858. With G10C G51C A65U, the yeast fitness was at most 0.5. Regarding G10C A21U G23C G56A C61A A65G, the yeast fitness was 0.567.

G10C A36U G41A C66U A70C: the yeast fitness was at most 0.5.

For the variant G10A U28A, the yeast fitness turned out to be 0.633.

Turning to G10C C33A A40U U54A, the yeast fitness is at most 0.5. Turning to G10A G18A, the yeast fitness was at most 0.5. The figure for G10C G39A is 0.563. For the variant G10U U26C G39A A65C, the yeast fitness was at most 0.5. Consider G10C C11U A21G A40G, for which the yeast fitness was at most 0.5. With G10C G12A C22A C24G U53A, the yeast fitness was at most 0.5. The figure for G10C C49G U53G is 0.551; for G10A U16A it is 0.708. For the variant G10A U16C, the yeast fitness was 0.777. The same measure for G10A U19A G44C: 0.54; for G10C G25C C55A: 0.545; for C11A A57G: 0.655.

On to G10C G18A C30G G44A G48A G58A, for which the yeast fitness is at most 0.5.

As to G10C U19A C66U, the yeast fitness was at most 0.5. Take G10A U35G A43G C46U A69U: the yeast fitness is at most 0.5. Regarding G10C U13A A14G A20G C22A C24G G52C, the yeast fitness was at most 0.5.

For G10A C34U G44A, the yeast fitness was at most 0.5. With G10C A21C C30U G41C A70U, the yeast fitness is at most 0.5. For the variant G10C C24G C46U A69U, the yeast fitness came to 0.569. As to C11A C27G C30G G44C, the yeast fitness turned out to be 0.538.

Regarding G10A C27G U28G C34U C46G, the yeast fitness turned out to be 0.576. On to G10A U53A A65G, for which the yeast fitness was at most 0.5. For the variant G10C A14U U19C C60A G68C, the yeast fitness was at most 0.5. The figure for C11A C27A C55U is at most 0.5; for G10A G17C C31U C55U C60A it is at most 0.5; for G10A G18A C46A A65U it is at most 0.5.

Regarding G10C A14C, the yeast fitness was 0.61. As for G10C C24A C61U, the yeast fitness is at most 0.5. The figure for G10A G38A A57G is at most 0.5; for G10C A21C C29A C30G A40C it is at most 0.5.

For G10A U54G C61U, the yeast fitness came to 0.55. As for C11A A37C C49G C55G, the yeast fitness was at most 0.5.

Regarding G10A A43U C60U, the yeast fitness is at most 0.5. In the case of G10C C29U C31U G63U, the yeast fitness is at most 0.5.

As for C11A C27G U35A A43U U54C A65G, the yeast fitness amounted to 0.659. Consider G10A G12A U53A, for which the yeast fitness was at most 0.5.

As for G10C U16G C31A U32G C66A, the yeast fitness is at most 0.5.

These data come from the RNAGym collection of RNA variant scans (doi:10.1126/science.aae0568).
